# Source: ChEMBL document CHEMBL3822380, “Simple avarone mimetics as selective agents against multidrug resistant cancer cells” (Eur J Med Chem, 2016)
# pIC50: −log10 of the molar value. The source made the active and inactive calls.
# Tests used:
# NCI-H460 [1] = test: Induction of apoptosis in human NCI-H460 cells assessed as live cells at 25 uM after 72 hrs by annexin-V/propidium iodide staining-based flow cytometric analysis (reference value: 98.3%); format: functional
# NCI-H460 [2] = test: Induction of apoptosis in human NCI-H460 cells assessed as early apoptotic cells at 25 uM after 72 hrs by annexin-V/propidium iodide staining-based flow cytometric analysis (reference value: 0.3%); format: functional
# NCI-H460 [3] = test: Induction of apoptosis in human NCI-H460 cells assessed as late apoptotic/necrotic cells at 25 uM after 72 hrs by annexin-V/propidium iodide staining-based flow cytometric analysis (reference value: 0.2%); format: functional
# NCI-H460 [4] = test: Induction of apoptosis in human NCI-H460 cells assessed as dead cells at 25 uM after 72 hrs by annexin-V/propidium iodide staining-based flow cytometric analysis (reference value: 1.2%); format: functional
# NCI-H460 [5] = test: Induction of apoptosis in multidrug resistant human NCI-H460 cells assessed as live cells at 25 uM after 72 hrs by annexin-V/propidium iodide staining-based flow cytometric analysis (reference value: 96.4%); format: functional
# NCI-H460 [6] = test: Induction of apoptosis in multidrug resistant human NCI-H460 cells assessed as early apoptotic cells at 25 uM after 72 hrs by annexin-V/propidium iodide staining-based flow cytometric analysis (reference value: 1.1%); format: functional
# NCI-H460 [7] = test: Induction of apoptosis in multidrug resistant human NCI-H460 cells assessed as late apoptotic/necrotic cells at 25 uM after 72 hrs by annexin-V/propidium iodide staining-based flow cytometric analysis (reference value: 1%); format: functional
# NCI-H460 [8] = test: Induction of apoptosis in multidrug resistant human NCI-H460 cells assessed as dead cells at 25 uM after 72 hrs by annexin-V/propidium iodide staining-based flow cytometric analysis (reference value: 1.5%); format: functional
# [9] = Induction of apoptosis in human HaCaT cells assessed as live cells at 25 uM after 72 hrs by annexin-V/propidium iodide staining-based flow cytometric analysis (reference value: 96.8%); format: cell-based; details: read-out: Activity
# HaCaT [10] = test: Induction of apoptosis in human HaCaT cells assessed as early apoptotic cells at 25 uM after 72 hrs by annexin-V/propidium iodide staining-based flow cytometric analysis (reference value: 0.2%); format: cell-based
# HaCaT [11] = test: Induction of apoptosis in human HaCaT cells assessed as late apoptotic/necrotic cells at 25 uM after 72 hrs by annexin-V/propidium iodide staining-based flow cytometric analysis (reference value: 0.2%); format: cell-based
# HaCaT [12] = test: Induction of apoptosis in human HaCaT cells assessed as dead cells at 25 uM after 72 hrs by annexin-V/propidium iodide staining-based flow cytometric analysis (reference value: 2.8%); format: cell-based
# NCI-H460 [13] = test: Cytotoxicity against human NCI-H460 cells after 72 hrs by MTT assay; format: functional, cell-based; details: NCI-H460, 72 h
# How it was run: (§1)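 Seeding in 96-well plates at 1000 (NCI-H460), 2000 (NCI-H460/R) or 4000 (HaCaT) cells/well, treated after 24 h for 72 h. MTT at 0.4 mg/mL final, 4 h at 37 °C. Formazan dissolved in DMSO, absorbance read at 540 nm. Inhibition % = (1 − A treated/A untreated)×100. IC30 and IC50 obtained by linear regression.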
# NCI-H460 [14] = test: Cytotoxicity against multidrug resistant human NCI-H460 cells after 72 hrs by MTT assay; format: functional, cell-based; details: NCI-H460, 72 h; how it was run: as §1
# HaCaT [15] = test: Cytotoxicity against human HaCaT cells after 72 hrs by MTT assay; format: cell-based; details: for pIC50: Homo sapiens, HaCaT; for IC30: human, hacat; how it was run: as §1
# NCI-H460 [16] = test: Induction of mitochondrial membrane potential depolarization in human NCI-H460 cells at 25 uM after 15 mins by JC1-staining-based flow cytometric analysis; format: functional, cell-based
# How it was run: (§2)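 Cells treated with 25 µM compound, with CDDP 5 µM as control. Stained with JC-1 for 15 min at 37 °C in a CO2 incubator, washed twice in assay buffer and resuspended in PBS. Flow cytometry read red aggregate (FL2-H) versus green monomer (FL1-H) fluorescence. Live cells were also imaged by fluorescence microscopy.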
# NCI-H460 [17] = test: Induction of mitochondrial membrane potential depolarization in multidrug resistant human NCI-H460 cells at 25 uM after 15 mins by JC1-staining-based flow cytometric analysis; format: functional, cell-based; how it was run: as §2
# HaCaT [18] = test: Induction of mitochondrial membrane potential depolarization in human HaCaT cells at 25 uM after 15 mins by JC1-staining-based flow cytometric analysis; format: cell-based; details: 0.25 h; how it was run: as §2
# Candida albicans = test: Antifungal activity against Candida albicans ATCC 10231 by broth microdilution method; format: functional
# How it was run: (§3)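 Broth microdilution per NCCLS. Compounds dissolved in DMSO as 10 mg/mL stock, diluted in Mueller Hinton broth (bacteria) or Sabouraud dextrose broth (fungi). Amikacin served as the positive control for bacteria and nystatin for fungi.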
# Saccharomyces cerevisiae = test: Antifungal activity against Saccharomyces cerevisiae ATCC 9763 by broth microdilution method; format: functional; how it was run: as §3
# Aspergillus brasiliensis = test: Antifungal activity against Aspergillus brasiliensis ATCC 16404 by broth microdilution method; format: functional; how it was run: as §3
# [19] = Selectivity ratio of IC30/IC50 for human HaCaT cells to IC30/IC50 for human NCI-H460 cells; format: ADME, cell-based; details: HaCaT cells versus NCI-H460 cells
# How it was run: (§4)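 Fold threshold of 1.5 used to call selectivity to cancer cells, resistance, or selectivity to MDR cells.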
# [20] = Selectivity ratio of IC30/IC50 for human HaCaT cells to IC30/IC50 for multidrug resistant human NCI-H460 cells; format: ADME, cell-based; details: HaCaT cells versus multidrug resistant NCI-H460 cells; how it was run: as §4
# NCI-H460 [21] = test: Induction of superoxide anion generation in human NCI-H460 cells at 25 uM after 72 hrs by DHE staining-based flow cytometric analysis relative to control; format: functional, cell-based
# How it was run: (§5)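 Seeded as for cell death (50,000 or 100,000 cells/well), treated 72 h at 25 µM, with CDDP 5 µM as control. Adherent cells trypsinized and loaded with 1 µM DHE for 30 min at 37 °C in the dark, then washed twice in PBS. Flow cytometry at ex 488/em 585 nm (FL2-H). Mean fluorescence intensity corrected for autofluorescence and compared with untreated control.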
# NCI-H460 [22] = test: Induction of superoxide anion generation in multidrug resistant human NCI-H460 cells at 25 uM after 72 hrs by DHE staining-based flow cytometric analysis relative to control; format: functional, cell-based; how it was run: as §5
# HaCaT [23] = test: Induction of superoxide anion generation in human HaCaT cells at 25 uM after 72 hrs by DHE staining-based flow cytometric analysis relative to control; format: cell-based; how it was run: as §5
# Micrococcus luteus [24] = test: Antibacterial activity against Micrococcus luteus ATCC 4698 by broth microdilution method; format: functional; details: NCTC 2665; how it was run: as §3
# Clostridium sporogenes = test: Antibacterial activity against Clostridium sporogenes ATCC 19404 by broth microdilution method; format: functional; how it was run: as §3
# Escherichia coli = test: Antibacterial activity against Escherichia coli ATCC 25922 by broth microdilution method; format: functional; how it was run: as §3
# Proteus hauseri = test: Antibacterial activity against Proteus hauseri ATCC 13315 by broth microdilution method; format: functional; how it was run: as §3
# Salmonella enteritidis = test: Antibacterial activity against Salmonella enterica subsp. enterica serovar Enteritidis ATCC 13076 by broth microdilution method; format: functional; how it was run: as §3
# Pseudomonas aeruginosa = test: Antibacterial activity against Pseudomonas aeruginosa ATCC 9027 by broth microdilution method; format: functional; how it was run: as §3
# Kocuria rhizophila = test: Antibacterial activity against Kocuria rhizophila ATCC 9341 by broth microdilution method; format: functional; details: DC2201; how it was run: as §3
# NCI-H460 [25] = test: Selectivity ratio of IC30/IC50 for human NCI-H460 cells to IC30/IC50 for multidrug resistant human NCI-H460 cells; format: functional; how it was run: as §4
# Staphylococcus aureus = test: Antibacterial activity against Staphylococcus aureus ATCC 6538 by broth microdilution method; format: functional; how it was run: as §3
# Bacillus spizizenii = test: Antibacterial activity against Bacillus subtilis ATCC 6633 by broth microdilution method; format: functional; how it was run: as §3
# Micrococcus luteus [26] = test: Antibacterial activity against Micrococcus luteus ATCC 10240 by broth microdilution method; format: functional; how it was run: as §3
Structure (SMILES),Activity (NCI-H460 [1]),Activity (NCI-H460 [2]),Activity (NCI-H460 [3]),Activity (NCI-H460 [4]),Activity (NCI-H460 [5]),Activity (NCI-H460 [6]),Activity (NCI-H460 [7]),Activity (NCI-H460 [8]),"viability at 72 h, 25 µM [9]",Activity (HaCaT [10]),Activity (HaCaT [11]),Activity (HaCaT [12]),IC30 (NCI-H460 [13]),pIC50 (NCI-H460 [13]),IC30 (NCI-H460 [14]),pIC50 (NCI-H460 [14]),pIC50 (HaCaT [15]),IC30 (HaCaT [15]),selectivity ratio [19],selectivity ratio [20],further results
CC(C)(C)C1=CC(=O)C=CC1=O,95.2%,0.5%,0.5%,3.8%,95.2%,0.5%,1.2%,3.1%,86.8%,1.9%,3.8%,7.5%,> 100 µM,< 4.00,31 µM,4.14,4.02,41 µM,,,Activity (NCI-H460 [16]): inactive; Activity (NCI-H460 [17]): inactive; Activity (HaCaT [18]): Non-toxic
CCCCCCCCNC1=CC(=O)C=C(C(C)(C)C)C1=O,54.9%,0.2%,2.9%,42%,61.4%,0.1%,2.1%,36.4%,77%,0.6%,2.6%,19.8%,5 µM,4.70,8 µM,4.68,4.52,18 µM,≤ 1.5,≤ 1.5,MIC (Candida albicans): 67 µM; MIC (Saccharomyces cerevisiae): 539 µM; MIC (Aspergillus brasiliensis): 2150 µM; Activity (NCI-H460 [21]): inactive; Activity (NCI-H460 [22]): Active; Activity (HaCaT [23]): Non-toxic; Activity (NCI-H460 [16]): Active; Activity (NCI-H460 [17]): Active; Activity (HaCaT [18]): Non-toxic
CC1=CCC[C@H]2[C@](C)(CC3=CC(=O)C=CC3=O)[C@@H](C)CC[C@]12C [AVARONE],74%,3.4%,16.3%,6.3%,65.8%,2.6%,22.7%,8.9%,78.3%,2.5%,10.1%,9.1%,36 µM,4.08,10 µM,4.62,4.43,16 µM,≤ 1.5,≤ 1.5,Activity (NCI-H460 [21]): Active; Activity (NCI-H460 [22]): Active
CC(C)(C)C1=CC(=O)C(NCc2ccccc2)=CC1=O,,,,,,,,,,,,,13 µM,4.72,5 µM,4.82,4.55,12 µM,≤ 1.5,≤ 1.5,MIC (Micrococcus luteus [24]): 2320 µM; MIC (Clostridium sporogenes): 2320 µM; MIC (Escherichia coli): 36 µM; MIC (Proteus hauseri): 2320 µM; MIC (Salmonella enteritidis): 4650 µM; MIC (Pseudomonas aeruginosa): 4650 µM; MIC (Kocuria rhizophila): 4650 µM; selectivity ratio (NCI-H460 [25]): <=1.5; MIC (Staphylococcus aureus): 72 µM; MIC (Bacillus spizizenii): 4650 µM; MIC (Micrococcus luteus [26]): 18 µM
